Most compounds without a hit are left out; they make up all but 3.5% or so of the library.
RGS4 act – RGS4 potentiators or activators, primary screen, cell-based, HEK293 M3R inducible RGS4, calcium flux; carbachol calcium flux Fluo4; stronger effect = lower value; B-score at 10 µM; hit rate 0.92% among 310,000; AID 463111, 2010;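 active = B-score of the integrated calcium signal more than 4 SD below the library mean, with starting fluorescence not abnormally high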;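 note: negative B-score means reduced calcium response which marks RGS4 activation or potentiation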
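Test system: HEK293 cells with stable M3R and inducible RGS4; also added: carbachol at ECmax as muscarinic agonist stimulus; schedule: dye loading 30 min 37 °C, buffer rest 30 min RT; technique: kinetic calcium fluorescence imaging with Fluo4-AM dye, 2 µM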
MrgX1 ag – agonists of human MrgX1 receptor, primary screen, HEK293 cells, Fluo-4 calcium flux | B-score at 10 µM | hit rate 0.44% among 310,000 | Mas-related G-protein coupled receptor member X1 (Homo sapiens), Q96LB2 | Fluo-4 calcium fluorescence, agonist mode; stronger effect = higher value;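 active = calcium response B-score plate-corrected fluorescence ratio at least 3 library SD, with starting fluorescence B-score inside 5 SD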
Target sequence (Q96LB2 whole entry, looked up): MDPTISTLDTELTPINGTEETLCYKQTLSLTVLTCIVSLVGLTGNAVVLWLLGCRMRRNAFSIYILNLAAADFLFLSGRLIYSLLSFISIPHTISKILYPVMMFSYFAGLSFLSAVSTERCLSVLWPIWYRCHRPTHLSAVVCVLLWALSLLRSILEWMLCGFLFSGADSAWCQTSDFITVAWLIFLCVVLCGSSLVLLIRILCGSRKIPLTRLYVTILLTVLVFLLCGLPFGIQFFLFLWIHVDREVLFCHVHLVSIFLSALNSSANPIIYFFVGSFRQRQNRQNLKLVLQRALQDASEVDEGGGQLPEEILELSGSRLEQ
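Material – MrgX1-expressing HEK293 cells · Input – 15,000 cells seeded per well · Dosing – compound as first of three additions · Times – overnight seeding, then 1 h dark dye loading · Measured by – kinetic Fluo-4 NW fluorescence of intracellular calcium · Read-out – B-scored fluorescence response ratio · Benchmarks – positive and negative control wells on each plate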
MrgX1 antag – antagonists of human MrgX1 receptor, primary screen, HEK293 cells, Fluo-4 calcium flux; BAM8-22 antagonism; stronger effect = lower value; B-score at 10 µM; hit rate 1.3% among 310,000; AID 588676, 2011;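 active = calcium-response B-score plate-corrected more than 3 library SD below zero, starting fluorescence within 5 deviations, no agonist response on first addition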;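 note: peak minus trough fluorescence over baseline after final BAM8-22 challenge near maximal dose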
RGS4 block – RGS4 inhibitors, primary screen, cell-based, HEK293 M3R inducible RGS4, calcium flux; Regulator of G-protein signaling 4 (Homo sapiens), P49798; B-score at 10 µM; hit rate 0.45% among 310,000; Fluo-4 calcium flux; stronger effect = higher value; triggered by carbachol at its EC20;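 active = B-score, a plate-corrected calcium signal, over three deviations above library mean, with baseline fluorescence within five deviations of library mean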;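 note: RGS4 expression induced by doxycycline in cells with stable M3 receptor; B-score is computed from the integrated fluorescence ratio over baseline after carbachol; higher B-score means a larger calcium signal and so more RGS4 inhibition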
MrgX1 PAM – positive allosteric modulators of MrgX1, primary screen, HEK293 cells, Fluo-4 calcium flux; FDSS; stronger effect = higher value; B-score at 10 µM; hit rate 0.63% among 310,000;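 active = plate-corrected calcium response at least 3 library SD above typical, normal starting fluorescence, not activating the receptor alone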;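 note: compound read alongside a low EC10 to EC30 dose of BAM8-22 agonist; peak minus trough fluorescence over baseline measured at the second addition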
* hit, by the source's call; i = inactive; . = no result shown.

SMILES | RGS4 act | MrgX1 ag | MrgX1 antag | RGS4 block | MrgX1 PAM
NS(=O)(=O)c1ccc(CCNC(=O)C(=O)NCC2OCCN2S(=O)(=O)c2ccc(F)cc2)cc1 (stereo not drawn) | i | i | i | i | i
Cc1nn(-c2ccccc2)c(Cl)c1CN(C(=O)CCl)c1cccc2ccccc12 | i | i | i | i | 11*
O=C(c1ccc(COc2ccc(Cl)cc2Cl)o1)N1CCCC1 | -7.6* | i | i | i | i
N#C/C(=C/c1ccc(N2CCCCCC2)o1)c1ccc(F)cc1 | i | i | i | i | 18*
COc1cc(Cl)c(CN2CCC(CO)(CCOc3ccccc3)CC2)cc1OC | i | i | i | i | i
Cn1c(N)nc2nc(CCc3ccccc3)c(=O)[nH]c2c1=O | i | i | i | i | i
CN(c1ncnc(N)c1[N+](=O)[O-])C1CCCCC1 | i | 27* | i | i | i
COc1cccc2cc(C(=O)CS(=O)(=O)c3ccc(C(C)(C)C)cc3)c(=O)oc12 | i | i | i | i | i
CC(C)(C)N(Cc1ccccc1)C(=O)c1ccc(Cl)cc1[N+](=O)[O-] | -10* | i | i | i | i
CCOC(=O)c1nn(-c2ccc(Cl)cc2Cl)c(=N)c(C#N)c1C | i | i | -7.5* | i | i
Nc1cccc(-c2csc(-n3ncc(C(=O)O)c3C(F)(F)F)n2)c1 | i | i | i | i | i
CCOc1ccc(C(CC(=O)O)NC(=O)COc2ccccc2)cc1OC (stereo not drawn) | i | i | -5.8* | i | i
O=C(N/N=C/c1c(O)n(-c2ccc(Cl)cn2)c(=O)c2ccccc12)c1ccncc1 | -9.6* | i | i | i | i
COC(=O)/C(=C/Nc1ccccc1)[N+](=O)[O-] | i | i | i | i | i
O=C(CS(=O)(=O)c1ccc(Cl)cc1)NCCS(=O)(=O)c1ccc(Cl)cc1 | i | i | i | i | i
COc1cccc(C(=O)OCC(=O)NC(C)CCc2ccccc2)c1O (stereo not drawn) | i | i | i | i | i
CCN1/C(=C/C(C)=C/c2sc3ccccc3[n+]2CC)Sc2ccccc21 | i | i | -6.4* | i | i
O=C(O)C1CCC(N2C(=O)c3c(Cl)c(Cl)c(Cl)c(Cl)c3C2=O)CC1 (stereo not drawn) | i | i | i | i | i
Cc1nn(-c2ccccc2)c(C)c1/C=N/NC(=O)c1cccs1 | i | i | -7.1* | i | i
CC(C)C[C@H](NC(=O)c1[nH]cnc1C(=O)Nc1ccc(CNC(=O)OC(C)(C)C)cc1)C(=O)OC(C)(C)C | -7* | i | i | i | i
CCCOc1ncnc2c1[nH]c1ccccc12 | i | i | i | i | i
CCC(=O)c1ccc(OCC(O)CN(CCc2ccccc2)Cc2ccccc2)cc1 (stereo not drawn) | -8.3* | i | i | i | i
CCN1C(=O)/C(=C/N2CCc3ccccc32)SC1=S | i | 34* | i | i | i
CC(C)(C)C(=O)/C=c1\[nH]c(=O)/c(=C\c2ccc(F)cc2)s1 | i | i | i | i | i
COCCCNCCOc1ccc(C(C)(C)c2ccccc2)cc1 | -7.8* | i | i | i | i
SMILES | RGS4 act | MrgX1 ag | MrgX1 antag | RGS4 block | MrgX1 PAM
COc1cc(Cl)c(CN2CCCC(CO)(Cc3ccccc3F)C2)cc1OC (stereo not drawn) | i | i | i | i | i
CC(C)CCN1C(=O)c2ccc(C(=O)Nc3ccccc3C(=O)O)cc2C1=O | -7.1* | i | i | i | i
O=C(O)/C=C/C(=O)NCc1ccccc1 | i | i | i | i | i
COc1ccc(S(=O)(=O)N(C)C)cc1NC(=O)Cc1c[nH]c2ccccc12 | i | i | i | i | i
O=[N+]([O-])c1cccc(N(CC(O)CN2CCCCC2)S(=O)(=O)c2ccccc2)c1 (stereo not drawn) | i | i | i | i | i
CN1CCN(CCCNC(=O)c2ccc(/C=C3/Sc4ccccc4N(Cc4cccc(Cl)c4)C3=O)cc2)CC1 | -7.7* | . | . | i | .
